Assay results: ChEMBL document CHEMBL4706664, “Rational drug design of 6-substituted 4-anilino-2-phenylpyrimidines for exploration of novel ABCG2 binding site” (Eur J Med Chem, 2021); call rule not given here

Legend:
ABCG2 [1] = molecular target: T1, ABCG2 (Homo sapiens, UniProt Q9UNQ0); test: Inhibition of ABCG2 (unknown origin) expressed in MDCK-II cells assessed as reduction in pheophorbide A efflux measured after 2 hrs by flow cytometry relative to Ko143; format: cell-based; settings: MDCK-II cells expressing ABCG2, probe pheophorbide A, read-out: Imax
T1 sequence (Q9UNQ0 whole entry): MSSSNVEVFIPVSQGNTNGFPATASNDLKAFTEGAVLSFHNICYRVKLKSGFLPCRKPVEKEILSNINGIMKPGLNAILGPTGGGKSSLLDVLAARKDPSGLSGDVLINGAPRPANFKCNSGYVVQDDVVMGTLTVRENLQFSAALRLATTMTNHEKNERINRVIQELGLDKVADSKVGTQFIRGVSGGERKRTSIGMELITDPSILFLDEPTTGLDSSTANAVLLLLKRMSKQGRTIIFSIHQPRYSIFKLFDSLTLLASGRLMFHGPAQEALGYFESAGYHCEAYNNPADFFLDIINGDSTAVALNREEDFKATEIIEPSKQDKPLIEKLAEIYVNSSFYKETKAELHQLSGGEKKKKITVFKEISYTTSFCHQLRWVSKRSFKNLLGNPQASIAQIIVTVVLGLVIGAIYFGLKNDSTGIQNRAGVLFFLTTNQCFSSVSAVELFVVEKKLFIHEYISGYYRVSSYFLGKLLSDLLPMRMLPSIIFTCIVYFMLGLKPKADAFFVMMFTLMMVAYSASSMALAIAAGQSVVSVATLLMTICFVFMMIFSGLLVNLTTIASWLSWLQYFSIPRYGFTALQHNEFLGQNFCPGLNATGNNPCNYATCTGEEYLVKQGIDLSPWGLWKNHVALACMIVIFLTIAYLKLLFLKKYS
How it was run: (§1)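 Pheophorbide A accumulation in MDCK II BCRP cells, about 45,000 cells/well in Krebs-HEPES buffer pH 7.4. Compound dilutions were prepared at 0.316–100 µM, and 20 µL of 5 µM pheophorbide A was added. Incubated 2 h at 37 °C, 5% CO2. Fluorescence read by flow cytometry (ex 488 nm, em 695/50 nm). IC50 and Imax are mean ± SEM of at least three independent experiments.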

[2] = molecular target: T2, Broad substrate specificity ATP-binding cassette transporter ABCG2 (Homo sapiens, UniProt Q9UNQ0); test: Inhibition of ABCG2 (unknown origin) expressed in MDCK-II cells assessed as reduction in pheophorbide A efflux measured after 2 hrs by flow cytometry; format: cell-based; how it was run: as §1
T2 sequence (Q9UNQ0 whole entry): T1 sequence (Q9UNQ0 whole entry)

ABCG2 [3] = test: Therapeutic index, ratio of GI50 for cytotoxicity against ABCG2 overexpressing MDCK-II cells to IC50 for inhibition of ABCG2 (unknown origin) expressed in MDCK-II cells; settings: dog
[4] = Cytotoxicity against ABCG2 overexpressing MDCK-II cells assessed as reduction in cell viability measured after 72 hrs by MTT assay; format: ADME, cell-based, Canis lupus familiaris; settings: dog
How it was run: (§2)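 MTT cell viability. Compound dilution series prepared in culture medium at 3.16 µM to 1 mM (dilution stock; added 20 µL to 180 µL cells). Seeding per well: MDCK II and MDCK II BCRP 2000, A2780 and A2780/ADR 8000, H69AR 20,000. Incubated 72 h, 37 °C, 5% CO2. MTT 5 mg/mL added for 60 min, formazan dissolved in DMSO, absorbance 570 nm (690 nm background). Medium = 100%, 10% DMSO = 0% viability. GI50 by four-parameter logistic fit. Mean ± SEM of at least three independent experiments.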

ABCB1 [5] = molecular target: ABCB1 (Homo sapiens, UniProt P08183); test: Inhibition of ABCB1 (unknown origin) expressed in human A2780 ADR cells assessed as reduction in calcein AM efflux at 10 uM preincubated for 30 mins followed by calcein AM addition and measured at 60 secs interval for 1 hr by fluorescence assay relative to control; format: cell-based; settings: A2780 ADR cells expressing ABCB1, probe calcein AM, time 90 min
ABCB1 (Homo sapiens, UniProt P08183), sequence (P08183 whole entry): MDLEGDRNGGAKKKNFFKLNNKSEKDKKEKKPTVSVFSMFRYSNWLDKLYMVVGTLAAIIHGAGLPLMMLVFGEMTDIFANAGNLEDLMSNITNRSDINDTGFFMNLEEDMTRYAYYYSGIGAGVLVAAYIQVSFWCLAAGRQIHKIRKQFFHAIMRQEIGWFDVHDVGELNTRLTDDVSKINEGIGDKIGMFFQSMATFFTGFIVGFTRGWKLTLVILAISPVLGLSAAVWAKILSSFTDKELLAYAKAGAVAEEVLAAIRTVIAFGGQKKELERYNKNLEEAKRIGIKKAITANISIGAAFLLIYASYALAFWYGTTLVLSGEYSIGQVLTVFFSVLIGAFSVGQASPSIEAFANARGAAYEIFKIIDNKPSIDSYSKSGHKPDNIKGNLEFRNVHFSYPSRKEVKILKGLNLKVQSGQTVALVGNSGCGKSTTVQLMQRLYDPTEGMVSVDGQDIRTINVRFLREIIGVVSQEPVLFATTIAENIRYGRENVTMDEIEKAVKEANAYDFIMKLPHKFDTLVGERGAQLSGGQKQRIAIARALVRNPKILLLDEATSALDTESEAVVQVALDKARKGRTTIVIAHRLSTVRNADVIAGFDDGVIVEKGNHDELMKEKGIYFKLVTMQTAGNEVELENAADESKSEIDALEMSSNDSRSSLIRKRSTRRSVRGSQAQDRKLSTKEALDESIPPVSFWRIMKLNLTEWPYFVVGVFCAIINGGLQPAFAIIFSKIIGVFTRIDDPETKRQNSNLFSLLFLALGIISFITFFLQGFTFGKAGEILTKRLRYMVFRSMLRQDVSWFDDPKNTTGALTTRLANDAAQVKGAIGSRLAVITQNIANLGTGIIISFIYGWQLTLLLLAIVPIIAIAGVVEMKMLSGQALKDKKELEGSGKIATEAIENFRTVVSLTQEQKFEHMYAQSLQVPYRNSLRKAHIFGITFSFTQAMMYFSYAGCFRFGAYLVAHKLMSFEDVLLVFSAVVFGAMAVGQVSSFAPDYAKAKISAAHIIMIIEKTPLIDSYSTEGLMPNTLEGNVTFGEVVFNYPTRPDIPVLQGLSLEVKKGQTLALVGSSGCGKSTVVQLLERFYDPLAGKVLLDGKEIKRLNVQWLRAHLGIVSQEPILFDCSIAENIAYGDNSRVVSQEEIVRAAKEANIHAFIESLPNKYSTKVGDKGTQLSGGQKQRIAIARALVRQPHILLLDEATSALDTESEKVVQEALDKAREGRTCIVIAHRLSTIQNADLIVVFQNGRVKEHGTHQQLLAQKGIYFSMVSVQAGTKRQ
How it was run: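 Calcein AM accumulation in A2780/ADR cells (30,000/well, Krebs-HEPES buffer pH 7.4). Cells preincubated with compound 30 min at 37 °C, 5% CO2. Screening at 10 µM.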

ABCC1 = ABCC1 (Homo sapiens, UniProt P33527); test: Inhibition of ABCC1 (unknown origin) expressed in human NCI-H69AR cells assessed as reduction in calcein AM efflux at 10 uM preincubated for 30 mins followed by calcein AM addition and measured at 60 secs interval for 1 hr by fluorescence assay relative to control; format: cell-based; settings: NCI-H69AR cells expressing ABCC1, probe calcein AM, time 90 min
ABCC1, sequence (P33527 whole entry): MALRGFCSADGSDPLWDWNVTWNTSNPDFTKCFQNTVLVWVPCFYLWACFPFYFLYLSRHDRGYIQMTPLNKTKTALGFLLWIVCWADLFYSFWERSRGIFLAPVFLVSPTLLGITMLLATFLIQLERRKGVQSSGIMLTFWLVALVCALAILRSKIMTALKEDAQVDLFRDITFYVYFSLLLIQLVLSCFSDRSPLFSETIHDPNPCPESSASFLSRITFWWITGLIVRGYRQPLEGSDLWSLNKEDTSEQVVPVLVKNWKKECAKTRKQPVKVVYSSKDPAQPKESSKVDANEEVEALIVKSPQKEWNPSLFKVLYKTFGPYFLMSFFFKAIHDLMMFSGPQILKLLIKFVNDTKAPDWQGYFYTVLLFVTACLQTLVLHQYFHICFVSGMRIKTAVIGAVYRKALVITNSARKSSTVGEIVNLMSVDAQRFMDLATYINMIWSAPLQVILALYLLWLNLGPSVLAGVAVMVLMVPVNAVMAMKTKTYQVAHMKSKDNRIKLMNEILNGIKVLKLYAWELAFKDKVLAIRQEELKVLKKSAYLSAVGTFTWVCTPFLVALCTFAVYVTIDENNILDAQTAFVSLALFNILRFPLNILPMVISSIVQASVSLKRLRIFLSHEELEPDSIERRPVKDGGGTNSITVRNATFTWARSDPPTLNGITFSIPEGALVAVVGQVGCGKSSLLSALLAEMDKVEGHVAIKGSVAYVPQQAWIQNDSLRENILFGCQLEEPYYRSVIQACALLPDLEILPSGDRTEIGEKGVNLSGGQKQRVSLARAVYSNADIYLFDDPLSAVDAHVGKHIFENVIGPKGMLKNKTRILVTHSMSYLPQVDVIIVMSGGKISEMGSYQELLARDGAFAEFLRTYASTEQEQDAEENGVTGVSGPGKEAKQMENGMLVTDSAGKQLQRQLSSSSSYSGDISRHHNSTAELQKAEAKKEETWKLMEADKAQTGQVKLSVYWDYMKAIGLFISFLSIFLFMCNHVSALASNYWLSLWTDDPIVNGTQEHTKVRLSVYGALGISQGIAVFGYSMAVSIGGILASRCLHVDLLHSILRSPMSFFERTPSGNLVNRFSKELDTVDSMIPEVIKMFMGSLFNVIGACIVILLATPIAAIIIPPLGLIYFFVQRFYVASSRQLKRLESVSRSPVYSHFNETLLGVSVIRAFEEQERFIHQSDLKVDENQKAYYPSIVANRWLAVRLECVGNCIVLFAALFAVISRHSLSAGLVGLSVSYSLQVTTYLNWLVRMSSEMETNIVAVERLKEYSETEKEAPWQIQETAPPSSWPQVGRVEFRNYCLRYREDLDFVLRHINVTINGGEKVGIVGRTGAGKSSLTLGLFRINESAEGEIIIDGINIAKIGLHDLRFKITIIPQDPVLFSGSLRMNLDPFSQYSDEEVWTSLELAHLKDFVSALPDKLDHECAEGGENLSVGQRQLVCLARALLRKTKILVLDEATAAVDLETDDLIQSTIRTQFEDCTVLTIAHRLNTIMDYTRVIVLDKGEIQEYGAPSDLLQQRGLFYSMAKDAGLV

[6] = molecular target: ATP-dependent translocase ABCB1 (Homo sapiens, UniProt P08183); test: Inhibition of ABCB1 (unknown origin) expressed in human A2780 ADR cells assessed as reduction in calcein AM efflux preincubated for 30 mins followed by calcein AM addition and measured at 60 secs interval for 1 hr by fluorescence assay; format: cell-based
ATP-dependent translocase ABCB1, sequence (P08183 whole entry): as the sequence (P08183 whole entry) above
How it was run: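 Calcein AM accumulation in A2780/ADR cells (30,000/well, Krebs-HEPES buffer pH 7.4). Cells preincubated with compound 30 min at 37 °C, 5% CO2. Then 20 µL of 3.125 µM calcein AM added. Fluorescence (ex 485/em 520 nm) read every 60 s for 1 h. […] Screening at 10 µM.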

[7] = Cytotoxicity against wild-type MDCK-II cells assessed as reduction in cell viability measured after 72 hrs by MTT assay; format: cell-based, Canis lupus familiaris; settings: dog; how it was run: as §2
[8] = Cytotoxicity against ABCB1 over expressing human A2780 cells assessed as reduction in cell viability measured after 72 hrs by MTT assay; format: ADME, cell-based; settings: in the assay text read “human A2780 cells” for “ABCB1 over expressing human A2780 cells”; how it was run: as §2
[9] = Cytotoxicity against ABCB1 over expressing human A2780 ADR cells assessed as reduction in cell viability measured after 72 hrs by MTT assay; format: ADME, cell-based; settings: ABCB1 overexpressing A2780 ADR cells; how it was run: as §2
[10] = Cytotoxicity against ABCC1 over expressing human NCI-H69AR cells assessed as reduction in cell viability measured after 72 hrs by MTT assay; format: ADME, cell-based; settings: ABCC1 overexpressing NCI-H69AR cells; how it was run: as §2
[11] = Cytotoxicity against human A2780 cells assessed as reduction in cell viability measured after 72 hrs by MTT assay
ABCB1 [12] = test: Therapeutic index, ratio of GI50 for cytotoxicity against ABCB1 over expressing human A2780 ADR cells to IC50 for inhibition of ABCB1 (unknown origin) expressed in human A2780 ADR cells; settings: ABCB1 overexpressing A2780 ADR cells

Row | Emax at 2 h (ABCG2 [1]) | IC50 [2] | inhibition at 1 h, 10 µM (ABCB1 [5]) | inhibition at 1 h, 10 µM (ABCC1) | IC50 ([6]; read-out: IC50) | IC50 ([6]; a2780 adr) | Compound | selectivity ratio (ABCG2 [3]) | GI50 at 72 h [4] | GI50 at 72 h [7] | GI50 at 72 h [8] | GI50 at 72 h [9] | GI50 at 72 h [10] | GI50 at 72 h [11] | selectivity ratio (ABCB1 [12])
1 | 87% | 0.189 µM | – | – | – | – | Cc1cc(Nc2ccc(C#N)cc2)nc(-c2ccccc2)n1 | – | – | – | – | – | – | – | –
2 | 91% | 0.373 µM | > 20% | > 20% | 5.41 µM | – | N#Cc1ccc(Nc2cc(NCc3cccnc3)nc(-c3ccccc3)n2)cc1 | 14.9 | 5.54 µM | 7.47 µM | – | – | – | – | –
3 | 76% | 0.387 µM | > 20% | > 20% | 4.54 µM | – | N#Cc1ccc(Nc2cc(Nc3ccc(O)cc3)nc(-c3ccccc3)n2)cc1 | – | 5.15 µM | 5.3 µM | 8.02 µM | 9.21 µM | 13.7 µM | – | –
4 | 68% | 0.141 µM | > 20% | – | 25.9 µM | – | CNc1cc(Nc2ccc(C#N)cc2)nc(-c2ccccc2)n1 | 180 | 25 µM | 34.1 µM | – | – | – | – | –
5 | 88% | 0.21 µM | > 20% | – | 3.4 µM | – | N#Cc1ccc(Nc2cc(NCc3ccccn3)nc(-c3ccccc3)n2)cc1 | 40.8 | 8.56 µM | 9.44 µM | – | – | – | – | –
6 | 61% | 0.147 µM | – | – | – | Not Active | N#Cc1ccc(Nc2cc(NCCCCc3ccccc3)nc(-c3ccccc3)n2)cc1 | 65 | 9.48 µM | 10.6 µM | – | – | – | – | –
7 | 66% | 0.608 µM | > 20% | > 20% | 3.52 µM | – | N#Cc1ccc(Nc2cc(Nc3cccc(O)c3)nc(-c3ccccc3)n2)cc1 | – | 5.12 µM | 5.24 µM | 3.55 µM | 5.91 µM | 11 µM | – | –
8 | 60% | 0.133 µM | > 20% | – | 6.75 µM | – | N#Cc1ccc(Nc2cc(Nc3ccc(C#N)cc3)nc(-c3ccccc3)n2)cc1 | 58.7 | 7.78 µM | 7.09 µM | – | – | – | – | –
9 | 84% | 0.169 µM | > 20% | – | 5.38 µM | – | N#Cc1ccc(Nc2cc(Nc3ccccc3)nc(-c3ccccc3)n2)cc1 | 24 | 4.05 µM | 4.95 µM | – | – | – | – | –
10 | 100% | 4.41 µM | – | – | – | Not Active | N#Cc1ccc(Nc2cc(-c3ccccc3)nc(-c3ccccc3)n2)cc1 | 4.96 | 21.9 µM | 25.1 µM | – | – | – | – | –
11 | 101% | 0.763 µM | > 20% | > 20% | 6.42 µM | – | CC(C)Nc1cc(Nc2ccc(C#N)cc2)nc(-c2ccccc2)n1 | – | 5.06 µM | 5.58 µM | – | 8.09 µM | 21.4 µM | 13.3 µM | –
12 | 73% | 0.5 µM | > 20% | – | 6.62 µM | – | CCCCNc1cc(Nc2ccc(C#N)cc2)nc(-c2ccccc2)n1 | 12.2 | 6.08 µM | 8.32 µM | – | – | – | – | –
13 | 61% | 0.096 µM | – | – | – | Not Active | N#Cc1ccc(Nc2cc(NCCCc3ccccc3)nc(-c3ccccc3)n2)cc1 | 38.4 | 3.64 µM | 5.03 µM | – | – | – | – | –
14 | 78% | 0.435 µM | > 20% | – | 4.26 µM | – | N#Cc1ccc(Nc2cc(NCc3ccncc3)nc(-c3ccccc3)n2)cc1 | 23.1 | 10 µM | 10.7 µM | – | – | – | – | –
15 | – | 0.189 µM | – | – | – | – | N#Cc1ccc(Nc2ccnc(-c3ccccc3)n2)cc1 | – | – | – | – | – | – | – | –
16 | 86% | 0.223 µM | > 20% | – | 2.98 µM | – | N#Cc1ccc(Nc2cc(Nc3ccccc3O)nc(-c3ccccc3)n2)cc1 | 20.7 | 4.61 µM | 4.23 µM | 9.07 µM | 9.96 µM | – | – | 3.34
17 | 89% | 0.293 µM | > 20% | > 20% | 5.9 µM | – | CCCNc1cc(Nc2ccc(C#N)cc2)nc(-c2ccccc2)n1 | – | 6.56 µM | 8.34 µM | – | 12.3 µM | 23 µM | 15.1 µM | –
18 | 99% | 0.283 µM | > 20% | – | 4.47 µM | – | N#Cc1ccc(Nc2cc(NCc3ccccc3)nc(-c3ccccc3)n2)cc1 | 38 | 10.7 µM | 4.19 µM | – | – | – | – | –
19 | – | – | – | – | – | – | CCc1c2c(nc3ccc(O)cc13)-c1cc3c(c(=O)n1C2)COC(=O)[C@]3(O)CC [7-ETHYL-10-HYDROXYCAMPTOTHECIN] | – | – | 0.139 µM | – | – | – | – | –
